ChEMBL document CHEMBL1130080, “Structure-activity relationships of diverse Annonaceous acetogenins against multidrug resistant human mammary adenocarcinoma (MCF-7/Adr) cells” (J Med Chem, 1997)
≈ marks a conversion by molar mass, not a printed value.

Tests used:
[1] = Bullaticin index relates the IC50 values by normalizing to the value of bullatacin for easy comparison.; format: ADME
In short: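 Index is IC50 of each compound divided by bullatacin's IC50, from the same 6-day BCA protein growth assay in MCF-7/Adr cells, n = 4.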

[2] = Statistical significance of IC 50 values; Expressed as R value; format: ADME
In short: (§1)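 MCF-7/Adr cells kept in RPMI with 10% heat-inactivated FCS and 1% pen/strep, plated at 15 000 cells/mL on poly(D-lysine)-coated plates, left overnight at 37 °C. Day 1: compound added in 95% ethanol (1% by volume). Incubated 6 more days, growth read by BCA protein assay (A570), normalized to vehicle wells, n = 4. IC50 from linear regression through three points spanning 50%; R value from that regression.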

[3] = test system: NCI/ADR-RES; assay: Cytotoxicity against MCF-7/Adr cells.; format: functional, cell-based, Homo sapiens; in short: as §1

Row | SMILES | Bullatacin index [1] | Activity [2] | IC50 [3] [µg/mL]
1 | COc1cccc2c1C(=O)c1c(O)c3c(c(O)c1C2=O)C[C@@](O)(C(=O)CO)C[C@@H]3O[C@H]1C[C@H](N)[C@H](O)[C@H](C)O1 [DOXORUBICIN] | 258.5 | 1 | 5.37 (≈ 9.88 µM)
2 | CCCCC[C@H](O)CCCC[C@H](O)[C@H]1CC[C@H]([C@H]2CC[C@H]([C@H](O)CCCCCCCCCCCCC3=C[C@H](C)OC3=O)O2)O1 [MOTRILIN] | 1.23 | 0.99 | 
3 | CC[C@]1(O)C[C@@H]2CN(CCc3c([nH]c4ccccc34)[C@@](C(=O)OC)(c3cc4c(cc3OC)N(C)[C@H]3[C@@](O)(C(=O)OC)[C@H](OC(C)=O)[C@]5(CC)C=CCN6CC[C@]43[C@@H]65)C2)C1 [VINBLASTINE] | 18.8 | 1 | 390 (≈ 481 µM)
4 | CCCCCCCCCC[C@H](O)[C@H]1CC[C@H]([C@H](O)CC[C@H](O)[C@@H]2CC[C@@H](CCCCCCC[C@@H](O)CC3=C[C@H](C)OC3=O)O2)O1 [BULLATALICIN] | 4.72 | 0.98 | 
5 | CCCCCCCCCCCC/C=C\CC[C@@H](O)[C@H](O)CC[C@H](O)[C@@H]1CC[C@@H](CCCCC[C@@H](O)CC2=C[C@H](C)OC2=O)O1 | 5.26 | 0.98 | 
6 | CCCCCCCCCCCC[C@@H](O)[C@H]1CC[C@H]([C@H](O)CCCC[C@H](O)CCCCC[C@@H](O)CC2=C[C@H](C)OC2=O)O1 [ANNONACIN] | 4.19 | 0.99 | 
7 | CCCCCCCCCCCC[C@@H](O)[C@H]1CC[C@H]([C@H]2CC[C@H]([C@H](O)CC[C@H](O)CCCCCCCCC3=C[C@H](C)OC3=O)O2)O1 | 67.2 | 1 | 1.4 (≈ 2.2 µM)
8 | CCCCCCCCCC[C@@H](O)[C@@H]1CC[C@@H]([C@@H]2CC[C@@H]([C@H](O)CCCCCCCCCC(O)CC3=CC(C)OC3=O)O2)O1 (stereo not given in full) [BULLATACIN] | 1 | 0.97 | 10.8 (≈ 17.7 µM)
9 | CCCCCCCCCC[C@@H](O)[C@@H]1CC[C@H]([C@H](O)CC[C@H](O)[C@@H]2CC[C@@H](CCCCCCC[C@@H](O)CC3=C[C@H](C)OC3=O)O2)O1 [SYLVATICIN] | 2.76 | 0.94 | 
10 | CCCCCCCCCCCC[C@@H](O)[C@H]1CC[C@H]([C@H]2CC[C@H]([C@H](O)CCCCCC[C@@H](O)CC3=C[C@H](C)OC3=O)O2)O1 |  |  | > 1
11 | CCCCCCCCCC[C@@H](O)[C@H]1CC[C@@H]([C@H]2CC[C@H]([C@H](O)CCCCCCCCCC[C@@H](O)CC3=C[C@H](C)OC3=O)O2)O1 [TRILOBACIN] | 2.89 | 0.98 | 59.9 (≈ 96.2 µM)
12 | CCCCCCCCCCCC[C@H](O)[C@H]1CC[C@H]([C@H]2CC[C@H]([C@H](O)CCCCCCCC[C@@H](O)CC3=C[C@H](C)OC3=O)O2)O1 [SQUAMOTACIN] | 6.79 | 1 | 
13 | CCCCCCCCCCCC[C@H](O)[C@@H](O)CC[C@H](O)[C@@H]1CC[C@@H](CCC[C@H](O)[C@@H](O)CC[C@@H](O)CC2=C[C@H](C)OC2=O)O1 |  |  | > 1
14 | CCCCCCCCCCCCCC[C@@H](O)[C@H](O)CC[C@H](O)[C@@H]1CC[C@@H](CCCCC[C@@H](O)CC2=C[C@H](C)OC2=O)O1 [GIGANTETROCIN A] | 0.5 | 0.97 | 
15 | CC[C@]1(O)C[C@H]2CN(CCc3c([nH]c4ccccc34)[C@@](C(=O)OC)(c3cc4c(cc3OC)N(C=O)[C@H]3[C@@](O)(C(=O)OC)[C@H](OC(C)=O)[C@]5(CC)C=CCN6CC[C@]43[C@@H]65)C2)C1 [VINCRISTINE] | 141.3 | 1 | 2.93 (≈ 3.55 µM)
16 | CCCCCCCCCCCC[C@@H](O)[C@H](O)CC[C@H](O)[C@@H]1CC[C@@H](CCC[C@H](O)[C@@H](O)CC[C@@H](O)CC2=C[C@H](C)OC2=O)O1 |  |  | > 1
